Data taken from ChEMBL document CHEMBL5385965, “Discovery of novel positive allosteric modulators targeting GluN1/2A NMDARs as anti-stroke therapeutic agents” (RSC Med Chem, 2024).
The source made the active and inactive calls. The calls are words filed in the database; no cut-off is given here.

Assays:
[1] = biological target: T1, Glutamate NMDA receptor; GRIN1/GRIN2B (Homo sapiens) (UniProt Q05586+Q13224); experiment: Positive allosteric modulation of GluN1/N2B (unknown origin) transfected in HEK293 cells assessed as potentiation of Glu/Gly-induced calcium influx by Cal-520 AM dye based assay; type: cell-based
Method in brief: (§1)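 HEK293 cells were co-transfected 1:1 with GluN1 plus GluN2A or GluN2B at 90% confluence and seeded 40 000/well on poly-D-lysine plates overnight. Cells were loaded with Cal-520 AM for 1.5 h at 37 °C, and compounds were tested at 10 μM. Responses to Glu (2 mM)/Gly (100 μM) were recorded in HEPES-buffered Tyrode's (pH 7.2) at Ex 485/Em 515 nm every 1.6 s, expressed as area under the FMAX/F0 curve.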

PC-12 [2] = experiment: Neuroprotective activity against glutamate-induced excitotoxicity in rat PC12 cells assessed as cell viability at 0.1 uM preincubated for 4 hrs followed by glutamate treatment for 24 hrs by CCK8 assay (reference value: 44.89 +/- 2.08 %); type: functional; details: time 28 hrs, read-out: Activity
PC-12 [3] = experiment: Neuroprotective activity against glutamate-induced excitotoxicity in rat PC12 cells assessed as cell viability at 1 uM preincubated for 4 hrs followed by glutamate treatment for 24 hrs by CCK8 assay (reference value: 43.19 +/- 2.98 %); type: functional; details: time 28 hrs, read-out: Activity
PC-12 [4] = experiment: Neuroprotective activity against glutamate-induced excitotoxicity in rat PC12 cells assessed as cell viability at 10 uM preincubated for 4 hrs followed by glutamate treatment for 24 hrs by CCK8 assay (reference value: 43.75 +/- 2.04 %); type: functional; details: time 28 hrs, read-out: Activity
[5] = Cytotoxicity against rat PC12 cells assessed as cell viability at 10 uM incubated for 4 hrs by CCK8 assay relative to control; type: toxicity, cell-based, PC-12; details: read-out: Activity
HT-22 [6] = experiment: Neuroprotective activity against glutamate-induced excitotoxicity in mouse HT-22 cells assessed as cell viability at 0.1 uM preincubated for 4 hrs followed by glutamate treatment for 24 hrs by CCK8 assay (reference value: 30.31 +/- 2.02 %); type: functional; details: time 28 hrs, read-out: Activity
HT-22 [7] = experiment: Neuroprotective activity against glutamate-induced excitotoxicity in mouse HT-22 cells assessed as cell viability at 1 uM preincubated for 4 hrs followed by glutamate treatment for 24 hrs by CCK8 assay (reference value: 35.56 +/- 2.12 %); type: functional; details: time 28 hrs, read-out: Activity
HT-22 [8] = experiment: Neuroprotective activity against glutamate-induced excitotoxicity in mouse HT-22 cells assessed as cell viability at 10 uM preincubated for 4 hrs followed by glutamate treatment for 24 hrs by CCK8 assay (reference value: 34.80 +/- 4.02 %); type: functional; details: time 28 hrs, read-out: Activity
[9] = biological target: Glutamate NMDA receptor; GRIN1/GRIN2A (Homo sapiens) (UniProt Q05586+Q12879); experiment: Positive allosteric modulation of GluN1/N2A (unknown origin) transfected in HEK293 cells assessed as potentiation of Glu/Gly-induced calcium influx by Cal-520 AM dye based assay; type: cell-based; details: filed as positive allosteric modulator; method in brief: as §1
[10] = biological target: Glutamate NMDA receptor; GRIN1/GRIN2A/GRIN2B (Homo sapiens) (UniProt Q05586+Q12879+Q13224); experiment: Positive allosteric modulation of GluN1/N2A/N2B (unknown origin) transfected in HEK293 cells assessed as potentiation of Glu/Gly-induced calcium influx by Cal-520 AM dye based assay; type: cell-based
Mus musculus [11] = experiment: Neuroprotective activity against tMCAO-reperfusion induced nerve injury in C57BL/6 mouse model assessed as reduction in volume of ischemia cerebral infarction at 5 mg/kg, ip measured after 22 hrs by TTC staining based analysis relative to control; type: functional; set-up: scale not given: the % may be the effect or the level left
Mus musculus [12] = experiment: Neuroprotective activity against tMCAO-reperfusion induced nerve injury in C57BL/6 mouse model assessed as reduction in volume of ischemia cerebral infarction at 10 mg/kg, ip measured after 22 hrs by TTC staining based analysis relative to control; type: functional; set-up: scale not given: the % may be the effect or the level left
Mus musculus [13] = experiment: Neuroprotective activity against tMCAO-reperfusion induced nerve injury in C57BL/6 mouse model assessed as reduction in volume of ischemia cerebral infarction at 5 mg/kg, ip measured after 22 hrs by TTC staining based analysis (reference value: 130.60 +/- 9.93 mm3); type: functional
Mus musculus [14] = experiment: Neuroprotective activity against tMCAO-reperfusion induced nerve injury in C57BL/6 mouse model assessed as reduction in volume of ischemia cerebral infarction at 10 mg/kg, ip measured after 22 hrs by TTC staining based analysis (reference value: 130.60 +/- 9.93 mm3); type: functional
Mus musculus [15] = experiment: Neuroprotective activity against tMCAO-reperfusion induced nerve injury in C57BL/6 mouse model assessed as recovery of neurological deficit score at 5 to 10 mg/kg, ip measured after 22 hrs; type: functional, organism-based; details: dose 5-10 mg/kg
Method in brief: (§2)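 Male C57BL/6 mice (6–8 weeks, 18–22 g) were randomized and given 1, 5 or 10 mg/kg i.p. in 5% DMSO, 20% PEG300, 5% Tween-80 in saline. Under isoflurane, the left MCA was occluded with a nylon monofilament for 1.5 h, then reperfused, with body temperature held at 37 °C. Neurological scores were taken after tMCAO. n=6, mean ± SD, one-way ANOVA with Dunnett's test vs vehicle.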

Mus musculus [16] = experiment: Neuroprotective activity against tMCAO-reperfusion induced nerve injury in C57BL/6 mouse model assessed as recovery of neurological deficit score at 10 mg/kg, ip measured after 22 hrs; type: functional, organism-based; method in brief: as §2
[17] = biological target: T1, Glutamate NMDA receptor; GRIN1/GRIN2B (Homo sapiens); experiment: […] of GluN1/N2B (unknown origin) transfected in HEK293 cells assessed as potentiation of Glu/Gly-induced calcium influx by Cal-520 AM dye based assay; type: cell-based; method in brief: as §1

Structure (SMILES) | Activity [1] | viability at 0.1 µM (PC-12 [2]) | viability at 1 µM (PC-12 [3]) | viability at 10 µM (PC-12 [4]) | viability at 4 h, 10 µM [5] | viability at 0.1 µM (HT-22 [6]) | viability at 1 µM (HT-22 [7]) | viability at 10 µM (HT-22 [8]) | also measured
COc1cc(/C=C/C(=O)NCC(O)c2ccc(O)cc2)ccc1O (configuration not stated) | inactive | 64.2% | 66.5% | 62.8% | 96.6% | 42.7% | 77.6% | 39.6% | –
COCCCOc1ccnc(C[S+]([O-])c2nc3ccccc3[nH]2)c1C (configuration not stated) [RABEPRAZOLE] | inactive | 64.7% | 66.7% | 60.9% | 93.2% | 39.9% | 76.5% | 16% | –
COc1cc(OC/C=C(\C)CCC=C(C)C)c2ccc(=O)oc2c1 | inactive | 67.4% | 69% | 70.1% | 74.7% | 34.9% | 69% | 41.4% | –
O=C(CCCCc1ccc2c(c1)OCO2)N1CCCCC1 | inactive | – | – | – | – | – | – | – | –
COc1ccc(C(O)CNC(=O)/C=C/c2ccccc2)cc1 (configuration not stated) | inactive | – | – | – | – | – | – | – | Activity [9]: Dose-Dependent Effect; Activity [10]: inactive; Activity (Mus musculus [11]): 30.68%; Activity (Mus musculus [12]): 42.7%; Activity (Mus musculus [13]): 90.53 mm3; Activity (Mus musculus [14]): 74.83 mm3; Activity (Mus musculus [15]): Active
CC1=NN(c2ccccc2)C(=O)C1 [EDARAVONE] | – | – | – | – | – | – | – | – | Activity (Mus musculus [14]): 68.04 mm3; Activity (Mus musculus [16]): Active
CCCCCCC/C=C/C(=O)CCc1ccc(O)c(OC)c1 | inactive | – | – | – | – | – | – | – | –
COc1cc(CNC(=O)CCCCCCC(C)C)ccc1O [DIHYDROCAPSAICIN] | inactive | 66.1% | 76.1% | 102% | 104% | 32.6% | 95.4% | 43.3% | –
COc1cc(/C=C/C(=O)NCCc2ccc(O)cc2)cc(OC)c1O | inactive | – | – | – | – | – | – | – | –
O=C(/C=C/c1ccc(O)c(O)c1)OC(Cc1ccc(O)c(O)c1)C(=O)O (configuration not stated) | inactive | – | – | – | – | – | – | – | –
CC(Cc1ccc(O)c(O)c1)C(C)Cc1ccc(O)c(O)c1 (configuration not stated) | inactive | – | – | – | – | – | – | – | –
CC(C)=CCC/C(C)=C/COc1ccc2ccc(=O)oc2c1 | inactive | – | – | – | – | – | – | – | –
N[C@@H](CC(=O)N1CCn2c(nnc2C(F)(F)F)C1)Cc1cc(F)c(F)cc1F [SITAGLIPTIN] | inactive | 62.6% | 69.5% | 77.8% | 95.5% | 24.8% | 71% | 52.4% | –
CCN(CC)CCCC(C)Nc1ccnc2cc(Cl)ccc12 (configuration not stated) | inactive | – | – | – | – | – | – | – | –
CC(C)=CCC/C(C)=C/COc1c2ccoc2cc2oc(=O)ccc12 | inactive | – | – | – | – | – | – | – | –
C[C@H](CCc1ccc(O)cc1)NCCc1ccc(O)c(O)c1 | inactive | – | – | – | – | – | – | – | –
COc1cc(C(=O)OCCCCNC(=N)N)cc(OC)c1O | inactive | – | – | – | – | – | – | – | –
C=CCN1C[C@H](C(=O)N(CCCN(C)C)C(=O)NCC)C[C@@H]2c3cccc4[nH]cc(c34)C[C@H]21 [CABERGOLINE] | inactive | 63.9% | 68.2% | 87.5% | 94.8% | 37.7% | 73.8% | 37.4% | –
COC(=O)[C@@H](Cc1ccc(O)c(O)c1)OC(=O)/C=C/c1ccc(O)c(O)c1 [METHYL ROSMARINATE] | inactive | 74.1% | 75.2% | 53.6% | 69.6% | 46.3% | 80.4% | 25.6% | –
C=CCc1ccc(O)c(-c2ccc(O)c(CC=C)c2)c1 | inactive | – | – | – | – | – | – | – | Activity [17]: Active
COc1cc(/C=C/C(=O)NCCc2ccc(O)cc2)ccc1O | inactive | – | – | – | – | – | – | – | –
COc1cc(CCC(=O)CC(O)CCc2ccc(O)c(OC)c2)ccc1O (configuration not stated) [HEXAHYDROCURCUMIN] | inactive | 66% | 52.4% | 66.5% | 73.3% | 41.4% | 103% | 42.9% | Activity [9]: Active
O=C(CCc1ccccc1)C[C@@H](O)/C=C/c1ccccc1 | inactive | – | – | – | – | – | – | – | –
O=C(/C=C/C=C/c1ccc2c(c1)OCO2)N1CCCCC1 [PIPERINE] | inactive | 66.2% | 57.3% | 35.2% | 98.3% | 36.5% | 87.8% | 24.5% | –
